RanGTP-Impb inh: disruptors of Ran-importin-beta complex formation – biochemical, FRET, CFP-Ran, YFP-importin-beta, homogeneous, primary screen; AID 2216; cell-free CFP-Ran/YFP-importin-beta FRET ratio; inhibition, % (test concentration not listed); 300,000 tested, 1.1% active;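 active = more than half of the replicate wells show a fall in the fluorescence ratio signal beyond about 16%, limit read from the data, passing the limit was not always enough; inconclusive = exactly half of the replicate wells pass the set limit; inactive = fewer than half of replicates pass the limit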
MEX-5 binding: C. elegans MEX-5 TCR-2 RNA binding activity; activity score (negative = inhibition of binding), % at 10 µM; 300,000 tested, 0.38% active; MEX-5/FITC-TCR2 RNA binding, fluorescence polarization; active compounds read low;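 active = inhibition past about -25% in most replicates, and total fluorescence under double the plate's negative control median, limit read from the data; inconclusive = replicates evenly split on the limit, or fluorescence at least double controls; inactive = too little inhibition in most replicates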
Runt-SMMHC FRET: Runt domain-CBFb-SMMHC interaction inhibition. Q01196+Q13951. Cerulean-Runt/Venus-CBFb-SMMHC FRET ratio 530/480, 1 h. 220,000 tested, 0.74% active. AID 1434. inhibition, % at 20 µM;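 active = mean inhibition across duplicate retests at 20 µM reaching about 50%, limit read from the data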;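 note: inhibitors lower the FRET ratio by blocking Runt binding to CBFb-SMMHC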
Target sequence (Q01196 whole entry, looked up, the tested form may be a part): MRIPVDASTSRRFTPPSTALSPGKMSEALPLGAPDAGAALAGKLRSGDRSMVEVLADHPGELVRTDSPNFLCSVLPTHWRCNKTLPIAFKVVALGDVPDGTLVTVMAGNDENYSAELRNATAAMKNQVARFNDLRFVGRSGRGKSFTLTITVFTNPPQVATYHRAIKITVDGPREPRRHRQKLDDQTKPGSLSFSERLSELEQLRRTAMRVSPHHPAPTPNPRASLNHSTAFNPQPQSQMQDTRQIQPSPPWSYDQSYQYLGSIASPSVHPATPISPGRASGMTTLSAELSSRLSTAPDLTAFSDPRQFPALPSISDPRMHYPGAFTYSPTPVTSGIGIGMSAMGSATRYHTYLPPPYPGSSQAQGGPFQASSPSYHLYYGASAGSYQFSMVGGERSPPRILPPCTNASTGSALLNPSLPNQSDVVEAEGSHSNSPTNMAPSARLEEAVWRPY
Target sequence (Q13951 whole entry, looked up, the tested form may be a part): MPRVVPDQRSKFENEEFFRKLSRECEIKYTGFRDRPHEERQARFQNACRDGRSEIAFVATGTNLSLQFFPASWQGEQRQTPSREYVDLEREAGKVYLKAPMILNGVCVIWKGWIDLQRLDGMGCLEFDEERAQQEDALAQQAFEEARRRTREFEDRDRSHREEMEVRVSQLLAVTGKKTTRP
Runt-CBFb FRET: inhibitors of human RUNX1 Runt domain binding to CBFb | 220,000 tested, 0.46% active | Cerulean-Runt/Venus-CBFb FRET ratio 530/480, 1 h | AID 1496 | inhibition, % at 20 µM;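 active = inhibition over about 50% at 20 µM in the single-dose screen, limit read from the data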
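Buffer or medium: Tris pH 7.5 buffer with BSA. Assay system: Cerulean-labeled Runt domain protein. Amount: each fluorescent fusion protein 100 nM. Read-out basis: loss of energy transfer signal. Incubation: 1 h compound exposure, room temperature. Probe or stimulus: Venus-CBFb binding partner, 100 nM. Detection: FRET, excitation 422 nm, emission at 530 and 480 nm.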
proKLK7 act: activates the human kallikrein-7 zymogen; purified proKLK7, EDANS-DABCYL substrate fluorescence; 100% is mature enzyme control, 0% vehicle; P49862; activation, % at 7 µM; 370,000 tested, 0.9% active;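 active = activation above the mean of all tested compounds plus 3 SD, computed per campaign excluding outliers beyond control limits, cut at about 13% in these data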
RUNX1 CBFb TR: inhibitors of human RUNX1 Runt domain binding to CBFb | 480 tested, 20% active | inhibition, % at 20 µM | TR-FRET RUNX1 Runt domain-CBFb binding | shares compounds with Runt-CBFb FRET; in the data active = inhibition above about 40%
A number is an active result; - = inactive; ? = inconclusive; . = no result shown. Most compounds without a hit are left out; they make up all but 2.1% or so of the library.

SMILES | RanGTP-Impb inh | MEX-5 binding | Runt-SMMHC FRET | Runt-CBFb FRET | proKLK7 act | RUNX1 CBFb TR
CCOC(=O)c1cnc(-n2nc(C)cc2C)nc1Nc1ccc2c(c1)OCO2 | . | . | - | 72.8 | . | -
O=C(OCc1cn(Cc2c(F)cccc2F)nn1)N1CCCC1 | . | . | . | . | - | .
CCOC(=O)COn1c(=O)c(-c2ccc(F)cc2)[n+]([O-])c2ccccc21 | - | - | . | . | - | .
CSc1ccc(C(=O)C2CCCN(C(=O)c3cccnc3SC)C2)cc1 (configuration not stated) | - | - | - | - | - | .
O=c1cc(N2CCCCC2)[nH]c(=O)n1C1CCCCC1 | - | - | - | - | - | .
CNCc1ccccc1Sc1cc(O)ccc1O | . | . | - | 51.5 | - | -
COc1ccc(S(=O)(=O)N(C(C)=O)c2ccc3oc(=O)sc3c2)cc1 | - | - | 58.2 | 67.0 | - | -
COc1ccccc1C1CC(c2cccs2)=Nc2ccccc2S1 (configuration not stated) | - | - | - | - | - | .
CN1CCN(c2cc(CNC[C@H]3O[C@@H](n4cnc5c(=O)[nH]c(N)nc54)[C@H](O)[C@@H]3O)ccc2F)CC1 | . | . | . | . | - | .
C=CCN(C(=O)c1csnn1)C(C(=O)NC1CCCCC1)c1ccc(F)cc1 (configuration not stated) | ? | - | . | . | - | .
COc1ccc2nc(NC(=O)c3sc4nc(C)cc(C)c4c3N)sc2c1 | - | - | - | 64.8 | - | -
O=C(O)c1cc(N2N=C(C(F)(F)F)/C(=C/C=C/c3ccco3)C2=O)ccc1Cl | . | . | - | 52.8 | - | 92.1
O=C(O)c1ccc(N/N=C/c2ccc(-c3cccc(Cl)c3)o2)cc1 | 67.6 | - | 80.3 | 58.5 | - | -
Cc1cc(S(=O)(=O)NC(=O)[C@H]2O[C@@H](n3cnc4c(N)ncnc43)[C@H](O)[C@@H]2O)ccc1Br | . | . | . | . | - | .
O=C(NNC(=O)c1ccc(O)cc1O)c1ccc(-c2ccccc2)cc1 | ? | - | . | . | - | .
COc1cccc(-c2nnc(-c3ccc(C(F)(F)F)cc3)o2)c1OC | - | - | - | - | - | .
COc1ccccc1NS(=O)(=O)c1cc(NC(=O)c2sccc2C)ccc1N1CCCC1 | - | - | - | 51.3 | - | -
CCOCCCn1c(=N)c(C(=O)NCc2ccc3c(c2)OCO3)cc2c(=O)n3ccccc3nc21 | 28.8 | - | 125.3 | 51.4 | - | -
CCOCC(=O)Nc1nnc(COc2ccc(Cl)cc2)s1 | - | - | - | - | - | .
Cc1ccc(S(=O)(=O)c2cc3c(=O)n4ccccc4nc3n(CC3CCCO3)c2=N)cc1C (configuration not stated) | 154.3 | - | 106.4 | 97.8 | - | -
Cc1c(Cc2ccccc2)sc(/N=C/c2ccc3ccccc3c2)c1C(N)=O | . | . | - | - | . | .
COc1cccc2cc(C(=O)N3CCN(C45CC6CC(CC(C6)C4)C5)CC3)c(=O)oc12 | 53.3 | - | - | 59.7 | - | -
O=C(Cn1c(NCCO)nc2ccccc21)N1CCN(Cc2ccccc2)CC1 | - | - | - | - | - | .
CNC(=O)/C(C#N)=C/c1c(N(Cc2ccccc2)Cc2ccccc2)nc2c(C)cccn2c1=O | - | - | 115.1 | 62.4 | - | -
COc1ccccc1NS(=O)(=O)c1cc(NC(=O)c2cccs2)ccc1N1CCCC1 | - | - | - | 50.0 | - | -
SMILES | RanGTP-Impb inh | MEX-5 binding | Runt-SMMHC FRET | Runt-CBFb FRET | proKLK7 act | RUNX1 CBFb TR
CCC(=O)N1CCCC1(C)C(=O)Nc1ccc2scnc2c1 (configuration not stated) | . | . | . | . | - | .
COc1cccc(C(c2c(N)[nH]c(=S)[nH]c2=O)c2c(N)[nH]c(=S)[nH]c2=O)c1 | - | - | - | 50.9 | - | 56.1
CCCn1c(=NC(=O)c2c(-c3c(F)cccc3Cl)noc2C)c(C(=O)OCC)cc2c(=O)n3ccccc3nc21 | - | - | 60.1 | 71.5 | . | -
CC(C)N1CCc2c(sc(N)c2C#N)C1 | 68.5 | ? | 141.6 | 59.0 | - | -
O=C1C2C3C=CC(CO)(O3)C2C(=O)N1c1ccccc1-c1ccccc1 (configuration not stated) | . | . | 67.8 | 61.4 | . | 70.5
O=C(CSc1ncccn1)N/N=C/c1cccc(OC2CSC2)c1 | - | - | - | - | - | .
Cc1cc(C)nc(SCNC(=O)c2ccccc2)n1 | - | - | - | 68.7 | - | -
CCCS(=O)(=O)N1CCCC(C(=O)NCCCN(C)c2ccccc2)C1 (configuration not stated) | - | - | - | 56.9 | - | -
N#Cc1c(NC(=O)CSc2nnc(-c3ccncc3)n2CC2CCCO2)sc2c1CCCC2 (configuration not stated) | - | - | - | - | - | .
O=C(NNC(=S)Nc1ccccc1)C1CC1 | - | - | - | - | - | .
COc1cccc(-c2nc3nc(C)cc(C)n3c2NCc2ccccc2)c1 | . | . | . | . | - | .
Cc1cc(C(=O)O[C@H]2CCC[C@]3(C(=O)N(Cc4ccccc4)c4ccccc43)[C@H]2NC(=O)CCc2ccccc2)no1 | . | . | . | . | - | .
COc1cccc(-n2cc(CNCc3c(C(=O)N(C)C)nc4ccc(Cl)cn34)cn2)c1 | - | - | - | - | - | .
COc1ccc2oc(=O)c(C(=O)NCc3ccccc3)cc2c1 | - | - | . | . | - | .
CS(=O)(=O)c1sc2nc(-c3cccs3)cc(-c3ccccc3)c2c1N | - | - | 85.3 | 54.4 | - | -
CCCCC1=CC2=CC(=O)C(C)(OC(=O)c3cccs3)C(=O)C2=CO1 (configuration not stated) | - | - | . | . | - | .
CCOc1ccc(Oc2c(C)oc3cc(O)ccc3c2=O)cc1 | - | - | - | - | - | .
Cc1c(Cc2ccccc2)sc(/N=C/c2c(O)ccc3ccccc23)c1C(N)=O | 119.9 | - | 63.1 | 104.8 | . | -
Cc1ccc(-c2nc3ccccc3nc2-c2ccccc2)cc1 | - | - | . | . | - | .
CCc1cc2c(nc1CC)CCCN2S(=O)(=O)c1ccc(C#N)cc1 | . | . | . | . | - | .
CCOC(=O)C1=C(C)N(c2ccc(C)cc2)C(=O)/C1=C\c1ccc(O)c(OC)c1 | - | - | - | 56.9 | - | -
Cc1ccc2c(c1)N(CC(=O)Nc1ccccc1F)C(=O)CO2 | ? | - | . | . | - | .
Cc1cc(C(=O)OC(C(=O)Nc2ccc(C)c(Cl)c2)c2ccccc2)c(C)o1 (configuration not stated) | - | - | - | 64.6 | - | -
COCCCNC(=O)CCSc1ccc(C)cc1 | - | - | - | - | - | .
Cc1cc(C)c(NC(=S)NCC2CCN(C(C)c3ccccc3)C2)c(C)c1 (configuration not stated) | - | - | - | 54.1 | - | -

Screening results (PubChem)
